Test results published in PubChem BioAssay.
Inconclusive results are not listed.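 The calls were made as follows, unless noted: active = inhibition over a set limit, the all-compound mean plus 3 SD, in both replicate runs; inconclusive = over that limit in just one replicate run; inactive = at or under that limit in both runs.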

Key:
[1] = OD615 S. cerevisiae growth inhibition, permissive medium, pilot counter-assay, permissive growth control for S. cerevisiae lifespan shortening project (AID 705;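 active = growth inhibition above 25% in both replicates, a cutoff set 3 SD above the mean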); conditions: OD615, 24 h, at 10 µM, active compounds read high
In short: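 Test system: Saccharomyces cerevisiae strain carrying genetically modified DeaD replicative-lifespan system; buffer or medium: SC raffinose/galactose permissive medium; dosing: one dose 10 µM, DMSO 0.25% final; times: 24 h exposure, 30 °C; measured by: OD at 615 nm; read-out basis: growth inhibition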

[2] = Restrictive medium S. cerevisiae growth inhibition, OD615, pilot screen of yeast lifespan reduction project, restrictive growth control (AID 706;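 active = growth inhibition above a set limit, 3 SD over mean compound inhibition, in both replicates, cut at about 43% in these data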;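 also: modified DeaD lifespan yeast strain shifted to restrictive glucose medium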); conditions: OD615, 48 h, at 10 µM, active compounds read high
In short: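 material = engineered S. cerevisiae DeaD strain | buffer or medium = glucose-based CSMM-D restrictive medium | dosing = one concentration, 10 µM final, 0.25% DMSO | schedule = 4 h pre-growth plus 48 h compound exposure, 30 °C | detection = OD615 absorbance reading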

[3] = viability gain of MRP-1-high H69AR cells under doxorubicin, pilot screen, MRP-1 activator project, CellTiter-Glo, duplicate (AID 807;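 active = viability increase at or above a cutoff of the median across tested compounds plus 3 SD, cut at about 8.5% in these data, passing the limit was not always enough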;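 also: compound pretreatment 18-22 h then 72 h combined with doxorubicin; 0% = doxorubicin alone and 100% = vehicle without doxorubicin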); conditions: H69AR viability with doxorubicin, CellTiter-Glo luminescence; at 10 µM; active compounds read high
[4] = growth suppression of beta-catenin knockout HCT116, pilot screen, human colon tumor cells (AID 823;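 active = cell viability at or below a set limit in both duplicate runs, the limit being the all-compound median minus 4 SD, cut at about 23% in these data, passing the limit was not always enough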;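 also: 0% = wells killed by 20 µM Hyamine and 100% = untreated DMSO cell wells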); conditions: CellTiter-Glo, 60 h, at 10 µM, active compounds read low
[5] = growth suppression of PTEN-deleted HCT116, pilot screen, cell-based, HCT116 clonal line, CellTiter-Glo (AID 824;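 active = viability at or below 27.92% in each of two runs, the all-compound median minus 4 SD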;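 also: 0% = 20 µM Hyamine control and 100% = vehicle cell control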); conditions: 60 h, at 10 µM, active compounds read low
[6] = inhibitors of the yeast RAM network, pilot screen, dse1pr::URA3 reporter, 5-FOA selection (AID 869);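 also: 0% = DMSO wells with no growth and 100% = 10 µM 1-NA-PP1 with full growth; RAM network block rescues cells from 5-FOA so hits raise OD615 growth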; conditions: S. cerevisiae dse1pr::URA3 5-FOA growth, OD615, 2 d; at 10 µM; active compounds read high; strain carries analog-sensitive mutant Cbk1 kinase
[7] = RAM signaling pathway blockade in yeast – S. cerevisiae, Pdr1DBD-CYC8 efflux-inhibited sensitized strain, primary screen (AID 1298;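 active = RAM network inhibition above 8.4% in each of two replicates, 3 SD over the compound average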;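 also: 0% = DMSO untreated cells without growth and 100% = 10 µM 1-NA-PP1 full growth; higher means more yeast growth rescued from 5-FOA killing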); conditions: S. cerevisiae cbk1-as DSE1-URA3 strain, 5-FOA growth OD615, 2 d; at 50 µM; active compounds read high

CC(=O)N(c1c(C)n(C)n(-c2ccccc2)c1=O)C1(C(=O)NC2CCCC2)CCCCC1
inactive: growth inhibition [1] -1.1% | growth inhibition [2] -19% | viability increase [3] -1.56% | viability [4] 95.1% | viability [5] 95.8% | inhibition [6] 0.27% | RAM network inhibition [7] -1.24%

CCOC(=O)C1CCCN(c2cc(=O)n(-c3ccccc3Cl)c(=O)[nH]2)C1 (centres undefined)
inactive: growth inhibition [1] -3.86% | growth inhibition [2] -18.9% | viability increase [3] -1.99% | viability [4] 89.7% | viability [5] 94.5% | inhibition [6] 1.53% | RAM network inhibition [7] 0.31%

O=C(NCc1ccc(Cl)cc1)c1cccnc1
inactive: growth inhibition [1] -1.45% | growth inhibition [2] 9.27% | viability increase [3] -0.63% | viability [4] 92.8% | viability [5] 93.6% | inhibition [6] 1.8% | RAM network inhibition [7] 0.15%

CC1CCN(CCCn2c(=S)[nH]c3ccccc3c2=O)CC1
inactive: growth inhibition [1] 1.02% | growth inhibition [2] 10.3% | viability increase [3] -2.18% | viability [4] 91.3% | viability [5] 93.7% | inhibition [6] 1.1% | RAM network inhibition [7] 0.66%

CCOC(=O)c1sc(NC(=O)C2CCCO2)c(C(=O)OCC)c1C (centres undefined)
inactive: growth inhibition [1] -9.48% | growth inhibition [2] -8.48% | viability increase [3] -2.56% | viability [4] 102% | viability [5] 93% | inhibition [6] 1.31% | RAM network inhibition [7] 2.09%

Cc1ccc2nc(NC(=O)c3ccc(Cl)s3)sc2c1
inactive: growth inhibition [1] -17.2% | growth inhibition [2] -14.8% | viability increase [3] -6.45% | viability [4] 64.5% | viability [5] 63% | inhibition [6] 1.35% | RAM network inhibition [7] 2.06%

Cc1cc(C)n(CC(=O)n2c3ccccc3c3ccccc32)n1
inactive: growth inhibition [1] 5.86% | growth inhibition [2] -3.37% | viability increase [3] -3.82% | viability [4] 78.2% | viability [5] 91.7% | inhibition [6] 0.155% | RAM network inhibition [7] -1.18%

COC(=O)c1c(NC(=O)C2CC2)sc2c1CCN(C(C)=O)C2
inactive: growth inhibition [1] -10.8% | growth inhibition [2] -31.3% | viability increase [3] -0.44% | viability [4] 105% | viability [5] 91.6% | inhibition [6] 1.98% | RAM network inhibition [7] -1.38%

COc1ccccc1NC(=O)Cc1noc(CSc2nnc(C)s2)n1
inactive: growth inhibition [1] -3.75% | growth inhibition [2] 0.765% | viability increase [3] -2.11% | viability [4] 97.2% | viability [5] 97.6% | inhibition [6] 0.43% | RAM network inhibition [7] 5.03%

CCOc1ccc(OCC)c(Nc2cc(C)nc3ncnn23)c1
inactive: growth inhibition [1] -1.1% | growth inhibition [2] 7.09% | viability increase [3] -3.71% | viability [4] 90% | viability [5] 87.7% | inhibition [6] 0.1% | RAM network inhibition [7] -0.06%

Cc1cccc(C(=O)N2CCN(Cc3ccc4c(c3)OCO4)CC2)c1
inactive: growth inhibition [1] -10.7% | growth inhibition [2] -4.2% | viability increase [3] -1.3% | viability [4] 111% | viability [5] 95.7% | inhibition [6] -0.065% | RAM network inhibition [7] 4.6%

C=CCNc1nc2c(c(=O)n(C)c(=O)n2C)n1CC(=C)C
inactive: growth inhibition [1] -1.17% | growth inhibition [2] 2.97% | viability increase [3] -0.38% | viability [4] 91.2% | viability [5] 91.8% | inhibition [6] -0.15% | RAM network inhibition [7] 1.58%

CCc1nc(C)cn1S(=O)(=O)c1cc(C)c(OC)cc1C
inactive: growth inhibition [1] -0.385% | growth inhibition [2] 0.98% | viability increase [3] 0.56% | viability [4] 102% | viability [5] 103% | inhibition [6] 1.69% | RAM network inhibition [7] 12.1%

Cc1cccc(CCNC(=O)CN(C)S(=O)(=O)c2ccc3c(c2)c(=O)n(C)c(=O)n3C)c1
inactive: growth inhibition [1] -12.1% | growth inhibition [2] -22.2% | viability increase [3] -0.92% | viability [4] 102% | viability [5] 90.4% | inhibition [6] 1.75% | RAM network inhibition [7] 2.91%

OCCCc1nc2ccccc2n1CCOc1ccccc1
inactive: growth inhibition [1] -10.4% | growth inhibition [2] 12.7% | viability increase [3] -0.86% | viability [4] 88.5% | viability [5] 94.6% | inhibition [6] 0.595% | RAM network inhibition [7] 2.86%

COc1ccc(OC)c(CNC(=O)Cc2c(C(=O)O)[nH]c3ccccc23)c1
inactive: growth inhibition [1] -7.09% | growth inhibition [2] -25% | viability increase [3] -0.54% | viability [4] 104% | viability [5] 101% | inhibition [6] -0.185% | RAM network inhibition [7] 5.43%

CCN(CCCNC(=O)Cn1ncc2c(=O)oc3ccccc3c21)c1cccc(C)c1
inactive: growth inhibition [1] 1.03% | growth inhibition [2] 9.37% | viability increase [3] -2.09% | viability [4] 89.9% | viability [5] 87.5% | inhibition [6] 2.57% | RAM network inhibition [7] 3.72%

CCC(=O)N=c1sc2c(C)cc(C)cc2n1CC(=O)OC
inactive: growth inhibition [1] -9.96% | growth inhibition [2] -16.1% | viability increase [3] -0.83% | viability [4] 92.4% | viability [5] 88.7% | inhibition [6] 1.55% | RAM network inhibition [7] 2.76%

COc1cc(/C=N/n2cnnc2)ccc1OC(=O)c1ccncc1
inactive: growth inhibition [1] -13.9% | growth inhibition [2] -15.2% | viability increase [3] -2.23% | viability [4] 92.9% | viability [5] 99.1% | inhibition [6] 1.43% | RAM network inhibition [7] 1.08%

N#Cc1ccc(Oc2cccnc2)cc1C#N
inactive: growth inhibition [1] -13.5% | growth inhibition [2] -20.4% | viability increase [3] -0.76% | viability [4] 100% | viability [5] 97.5% | inhibition [6] 1.49% | RAM network inhibition [7] 2.79%

O=C(C1CCN(S(=O)(=O)c2cccc3cccnc23)CC1)N1CCn2c1nc1ccccc12
inactive: growth inhibition [1] -1.95% | growth inhibition [2] -3.35% | viability increase [3] -1.86% | viability [4] 87.7% | viability [5] 83.2% | inhibition [6] 2.52% | RAM network inhibition [7] -1.55%

CCOc1cc(-c2cc(N)n[nH]2)cc(OCC)c1OCC
inactive: growth inhibition [1] -14.5% | growth inhibition [2] -8.22% | viability increase [3] -2.48% | viability [4] 104% | viability [5] 91.5% | inhibition [6] 0.37% | RAM network inhibition [7] 0.35%

C#CCn1c(=NC(=O)CN2C(=O)CCC2=O)sc2cccc(C)c21
inactive: growth inhibition [1] -15.5% | growth inhibition [2] -1.5% | viability increase [3] -3.32% | viability [4] 93.3% | viability [5] 88.8% | inhibition [6] 1.89% | RAM network inhibition [7] 2.03%

Cc1nn2c(=O)cc(CSc3nc4ccccc4[nH]3)nc2s1
inactive: growth inhibition [1] -3.92% | growth inhibition [2] 2.41% | viability increase [3] -2.31% | viability [4] 103% | viability [5] 103% | inhibition [6] 1.35% | RAM network inhibition [7] 0.17%

CCOC(=O)CC1C(=O)NCCN1Cc1cccc(C(F)(F)F)c1 (centres undefined)
inactive: growth inhibition [1] -4.03% | growth inhibition [2] -3.95% | viability increase [3] -1.61% | viability [4] 97.4% | viability [5] 86% | inhibition [6] 1.66% | RAM network inhibition [7] -0.14%

COc1ccc(OC)c2c1CC(C)(C)NC2=O
inactive: growth inhibition [1] 0.615% | growth inhibition [2] 7.13% | viability increase [3] -0.54% | viability [4] 88.3% | viability [5] 96.9% | inhibition [6] 1.83% | RAM network inhibition [7] 3.75%

CCC(Sc1nc2ccccc2[nH]1)C(=O)Nc1cc(C)on1 (centres undefined)
inactive: growth inhibition [1] -13% | growth inhibition [2] -17.9% | viability increase [3] 1.02% | viability [4] 100% | viability [5] 101% | inhibition [6] 1.1% | RAM network inhibition [7] -0.37%

CCCCC(CC)CNC(=O)c1cccs1 (centres undefined)
inactive: growth inhibition [1] 6.58% | growth inhibition [2] 13.6% | viability increase [3] 0.39% | viability [4] 79.2% | viability [5] 85.8% | inhibition [6] -0.705% | RAM network inhibition [7] -1.28%

Cc1cc(Nc2cc(F)ccc2C)n2ncnc2n1
inactive: growth inhibition [1] -2.42% | growth inhibition [2] 9.4% | viability increase [3] -0.28% | viability [4] 102% | viability [5] 97.3% | inhibition [6] 3.77% | RAM network inhibition [7] 4.19%

O=C(CN1C(=O)COc2ccccc21)Nc1ccc(F)cc1
inactive: growth inhibition [1] -5.98% | growth inhibition [2] 6.11% | viability increase [3] -5.59% | viability [4] 106% | viability [5] 91.6% | inhibition [6] 1.26% | RAM network inhibition [7] 0.3%

Cc1ccoc1C(=O)NCc1occc1C(=O)O
inactive: growth inhibition [1] -12.6% | growth inhibition [2] -16.8% | viability increase [3] -3.44% | viability [4] 96.2% | viability [5] 93.1% | inhibition [6] -0.575% | RAM network inhibition [7] 1.58%

COc1ccccc1CC(=O)N1CCN(c2cccc(C(F)(F)F)c2)CC1
inactive: growth inhibition [1] -9.59% | growth inhibition [2] 5.32% | viability increase [3] 1.84% | viability [4] 39.9% | viability [5] 60.9% | inhibition [6] 1.1% | RAM network inhibition [7] 7.84%

Oc1c(C(c2ccc(F)cc2)N2CCc3ccccc3C2)sc2ncnn12 (centres undefined)
inactive: growth inhibition [1] -5.9% | growth inhibition [2] -6.98% | viability increase [3] 4.08% | viability [4] 103% | viability [5] 91.7% | inhibition [6] 2.67% | RAM network inhibition [7] 3.09%

Cc1c(NC(=O)c2ccc3c(c2)OCO3)c(=O)n(-c2ccccc2)n1C
inactive: growth inhibition [1] -8.08% | growth inhibition [2] -23.4% | viability increase [3] -0.33% | viability [4] 104% | viability [5] 101% | inhibition [6] 0.345% | RAM network inhibition [7] 2.71%

O=C(CC1Oc2ccccc2NC1=O)NC1CC1 (centres undefined)
inactive: growth inhibition [1] -1.45% | growth inhibition [2] -2.85% | viability increase [3] 0.91% | viability [4] 108% | viability [5] 93.5% | inhibition [6] 3.03% | RAM network inhibition [7] -0.05%

OC1CCN(c2c3c(nc4cc(-c5cccc(F)c5)nn24)CCCC3)CC1
inactive: growth inhibition [1] 2.2% | growth inhibition [2] -11.2% | viability increase [3] -6.47% | viability [4] 73.8% | viability [5] 65% | inhibition [6] 2.02% | RAM network inhibition [7] 9.14%

O=C(CN(C1CCCCC1)S(=O)(=O)c1ccc(Cl)cc1)NCc1ccncc1
inactive: growth inhibition [1] -6.84% | growth inhibition [2] 3.38% | viability increase [3] -2.2% | viability [4] 79.8% | viability [5] 79.4% | inhibition [6] 1.56% | RAM network inhibition [7] 3.63%
